Rows were chosen to be rich in hits. Some 2.2% of all compounds tested hit in one or more screens of this group.
PDI inh = PDI (human) enzyme inhibition. P07237. PDI insulin aggregation turbidity, A650, 90 min. inhibition, % at 10 µM. 350,000 tested, 0.052% active. AID 588391;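 active means mean inhibition across replicates of 30% or more, whatever share of single replicates reach that level; inconclusive means mean inhibition below 30% while every single replicate reaches 30%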
Target sequence (P07237 whole entry, looked up): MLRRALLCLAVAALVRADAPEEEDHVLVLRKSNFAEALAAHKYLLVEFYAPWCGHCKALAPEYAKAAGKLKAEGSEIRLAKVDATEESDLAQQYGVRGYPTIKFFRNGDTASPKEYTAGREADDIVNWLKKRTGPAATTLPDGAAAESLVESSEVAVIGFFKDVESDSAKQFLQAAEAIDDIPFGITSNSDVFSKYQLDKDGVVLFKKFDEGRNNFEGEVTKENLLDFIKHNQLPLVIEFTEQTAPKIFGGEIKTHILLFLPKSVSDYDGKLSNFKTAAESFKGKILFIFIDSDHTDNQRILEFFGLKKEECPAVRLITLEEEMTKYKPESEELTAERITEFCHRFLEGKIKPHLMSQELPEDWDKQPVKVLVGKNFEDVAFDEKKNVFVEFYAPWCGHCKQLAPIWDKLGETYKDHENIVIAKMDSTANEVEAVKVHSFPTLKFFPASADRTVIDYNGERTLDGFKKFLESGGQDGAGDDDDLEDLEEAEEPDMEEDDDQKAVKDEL
ERp5 inh = inhibitors of human ERp5; ERp5 insulin aggregation, absorbance 650 nm, 90 min; 350,000 tested, 0.05% active; inhibition, % at 9.99 µM;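 active means mean replicate inhibition above about 25%, with every replicate also reaching it, limit read from the data, passing the limit was not always enough; inconclusive means only one of those two criteria met; inactive means neither criterion met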
PvdQ inh = blocks Pseudomonas aeruginosa PvdQ acylase activity; purified PvdQ acylase, fluorescence plate reader; inhibition, % at 10 µM; 340,000 tested, 0.063% active; in the data active means inhibition above about 30%, passing the limit was not always enough; inconclusive means no clear call, values can overlap the other calls;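 further: 0% = vehicle neutral wells and 100% = reference inhibitor wells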
Ecoli rRNA inh = inhibitors of bacterial rRNA selective over humanized ribosomes; E. coli WT GFP vs humanized-ribosome RFP mutants, fluorescence, 24 h; active compounds read low; DMSO median 0, no signal -100; 350,000 tested, 1.6% active; GFP signal change (wild-type ribosome), % (no concentration beside the values);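 active means significant combined selectivity score with lowered wild-type GFP, culture density cut under 30%, mutant RFP and density less affected; inactive means any of these conditions unmet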
HIV Env fusion = blocks HIV Env-driven cell-cell fusion. HeLa-JRFL Env/CEM21 cell fusion, luciferase. 360,000 tested, 1.1% active. AID 651610. inhibition, % at 12.3 µM;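 active means mean replicate inhibition score of at least 50 and every replicate individually at or above 50; inconclusive means only one of the two criteria met; inactive means mean below 50 and not all replicates reaching 50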;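 further: 0% = plate neutral controls and 100% = maraviroc near 300 nM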
FN deposit inh = fibronectin deposition inhibition; AH1F fibroblasts, Alexa488-fibronectin deposition fluorescence, overnight; inhibition, % at 12.6 µM; 350,000 tested, 0.086% active; AID 743247;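 active means mean inhibition across replicates of 30% or more, regardless of how many single replicates reach that level; inconclusive means mean under 30% yet at least half of replicates reach 30%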;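 further: positive control wells lacked labelled fibronectin entirely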
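Material – AH1F fibroblast monolayer, labelled fibronectin deposition · Reagent – labelled fibronectin 24 nM · Timing – 1 h adhesion, overnight exposure · Measured by – fluorescence at 485 nm excitation, 525 nm emission · Read-out – inhibition of fibronectin deposition signal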
* = called active by the depositor; ? = inconclusive; · = not tested or not shown; [ ] = remark or other dose.

SMILES	PDI inh	ERp5 inh	PvdQ inh	Ecoli rRNA inh	HIV Env fusion	FN deposit inh
C[C@H](CO)N1C[C@H](C)[C@@H](CN(C)C(=O)Nc2ccccc2)Oc2c(NC(=O)Nc3cccc4ccccc34)cccc2C1=O	·	1	·	1	-9[16.7 µM]	·
CC(C)NC(=O)N1CC[C@H]2[C@@H]1c1cc(C#Cc3cccnc3)ccc1N(C)[C@H]2CO	·	1	·	-1	·	-8
CCOc1cccc(-c2nnc3sc(C4CCCCC4)nn23)c1	-2	·	-11	·	96*	1
O=C(/C=C/c1ccccc1)CC(O)(c1ccccc1)C(F)(F)C(F)F (configuration not stated)	7	2	-10	-32*	·	·
C[C@@H]1CN([C@@H](C)CO)C(=O)Cc2cc(NC(=O)c3ccncc3)ccc2O[C@H]1CN(C)Cc1ccncc1	·	-1	·	1	4[16.7 µM]	·
C[C@H]1CCCCO[C@H](CN(C)C(=O)C2CCCCC2)[C@@H](C)CN([C@@H](C)CO)C(=O)c2cc(NS(=O)(=O)c3cn(C)cn3)ccc2O1	·	-6	·	-2	0[16.7 µM]	·
O=C(C[C@H]1CC[C@@H]2[C@H](COC[C@@H](O)CN2C(=O)Nc2ccc(Cl)c(Cl)c2)O1)NCc1ccc(Cl)c(Cl)c1	·	-3	·	-57	·	-1
CCOc1ccccc1N(CC(=O)Nc1ccccc1F)S(=O)(=O)c1ccccc1	20	5	1	-19*	-3	-4
Cc1cccc(N2CCN(C(=O)CCCSc3nc4ccccc4[nH]3)CC2)c1C	2	·	-21	·	74*	·
C[C@@H]1CN([C@H](C)CO)S(=O)(=O)c2ccc(C#Cc3ccccc3)cc2O[C@H]1CN(C)C(=O)C1CC1	·	1	·	-2	58*[16.7 µM]	8
CN(C)S(=O)(=O)c1cccc(C(=O)Nc2ccc3c(c2)CCC3)c1	-11	-1	-14	-19*	-76	3
C[C@@H]1CN([C@@H](C)CO)C(=O)Cc2cc(NS(=O)(=O)c3ccc(F)cc3)ccc2O[C@H]1CN(C)Cc1ccc(C(F)(F)F)cc1	·	0	·	-3	56*[16.7 µM]	-11
Cc1noc(C)c1NC(=O)Nc1ccc2c(c1)C(=O)N([C@@H](C)CO)C[C@H](C)[C@@H](CN(C)C(=O)Nc1c(C)noc1C)O2	·	-14	·	2	-11[16.7 µM]	·
O=C1CCc2cc(S(=O)(=O)NCc3ccccc3Cl)cc3c2N1CC3	6	29*	2	0	·	5
O=C(C[C@@H]1CC[C@@H]2[C@H](COC[C@@H](O)CN2S(=O)(=O)c2ccccc2)O1)NCCN1CCCC1	·	43*	·	3	·	-1
COc1ccc2c3c(n(C)c2c1)[C@H](CO)N(Cc1ccccc1F)CC31CN(C(=O)C2CC2)C1	·	-2	·	-7	·	·
CN(C)C(=O)C[C@H]1C[C@@H]2c3cc(NC(=O)NC4CCCCC4)ccc3O[C@@H]2[C@H](CO)O1	·	1	·	1	75*[16.7 µM]	1
O=C(CCCN1C(=O)/C(=C/c2ccccc2Cl)SC1=S)NNC(=O)c1ccc(Cl)cc1Cl	0	-1	-9	6	57*	6
CCC(=O)c1ccc(OCC(=O)Nc2nc(C)cs2)cc1	13	-1	-12	-27*	19	·
COc1ccc(NC(=O)Nc2ccc3c(c2)C(=O)N([C@@H](C)CO)C[C@H](C)[C@H](CN(C)CC2CCCCC2)OCCCC[C@H](C)O3)cc1	·	2	·	-2	55*[16.7 µM]	·
CN(C)CC(=O)Nc1ccc2c(c1)[C@@H]1C[C@@H](CC(=O)NCc3ccccn3)O[C@H](CO)[C@@H]1O2	·	2	·	2	5[16.7 µM]	·
C=CC[C@@H](CC(=O)N(CCO)Cc1ccccc1)C(=O)N[C@@H](COC(=O)[C@@H](CC=C)Cc1ccc(F)cc1)Cc1ccccc1	-1	-1	-1	15	95*	6
CC[C@@]12C(=O)N(c3cccc(Br)c3)C(=O)N1[C@H](c1ccc(Cl)cc1)[C@@H]1C(=O)N(C3CCCCC3)C(=O)[C@@H]12	-1	5	-16	16	94*	7
C=C(C)n1c(=O)n(Cc2ccccc2C)c2ccccc21	-2	-2	-12	-31*	12	8
N=C(N)c1ccc(N=Nc2c(O)ccc3c2[nH]c2ccccc23)cc1	-4	8	-3	-30*	·	3
SMILES	PDI inh	ERp5 inh	PvdQ inh	Ecoli rRNA inh	HIV Env fusion	FN deposit inh
CCCN1[C@@H]2c3ccc(-c4cccc(F)c4)c(=O)n3C[C@@H]2[C@@H](CO)[C@@H]1C(=O)N[C@@H](C)c1ccccc1	·	-3	·	-42	-19[16.7 µM]	·
C[C@H]1CN([C@@H](C)CO)C(=O)c2cccc(N(C)C)c2O[C@H]1CN(C)C(=O)Nc1ccccc1	·	2	·	2	·	3
CN(C)C(=O)CCCc1nc(-c2ccc(Cl)cc2)no1	-3	·	-7	·	55*	·
CCOC(=O)c1c(C)nc(C)c(C(=O)OCC)c1-c1ccc(OC)cc1	0	2	-9	-38*	·	·
CC(C)C(=O)N1CCN(c2ccccc2NC(=O)COc2ccc(C3CCCCC3)cc2)CC1	13	4	1	3	52	·
Cc1nc2ccc(NC(=S)NC3CCCCC3)cc2nc1C	9	5	9	-28*	-40	-2
Cn1cc(CNCc2cn(C)nc2-c2ccc(C3CCCCC3)cc2)cn1	2	-15	4	-20*	-19	·
CSc1nc(C(=O)N2CCCC(C(=O)c3ccc(Cl)cc3)C2)cs1 (configuration not stated)	6	4	-3	-31*	31	4
Cc1noc(C)c1NC(=O)Nc1ccc2c(c1)C(=O)N([C@H](C)CO)C[C@@H](C)[C@H](CN(C)S(C)(=O)=O)O2	·	-2	·	0	·	·
C[C@H](CO)N1C[C@H](C)[C@H](CN(C)C(=O)Nc2ccc3c(c2)OCO3)Oc2ccc(NS(=O)(=O)c3ccccc3)cc2C1=O	·	2	·	0	-21[16.7 µM]	-3
O=C1C[C@H](c2ccc(O)cc2)Oc2cc(O[C@@H]3O[C@H](CO)[C@@H](O)[C@H](O)[C@H]3O)cc(O[C@@H]3O[C@H](CO)[C@@H](O)[C@H](O)[C@H]3O)c21	39*	0	2	15	-2	-1
CC(C)NC(=O)N(C)C[C@@H]1Oc2ncc(C#CCC3CCCC3)cc2C(=O)N([C@H](C)CO)C[C@H]1C	·	-6	·	-4	5[16.7 µM]	-17
CCOC(=O)N1CCC(n2c(SCC(=O)OCc3ccccc3)nc3ccsc3c2=O)CC1	-7	·	0	·	97*	-4
C[C@H](CO)N1C[C@H](C)[C@H](CN(C)S(=O)(=O)c2ccc(F)cc2)Oc2ccc(NS(=O)(=O)c3ccccc3)cc2CC1=O	·	·	·	-1	86*[16.7 µM]	·
CC(=O)c1c(C)oc2c1C(=O)c1ccccc1C2=O	-12	3	-21	30	13	-3
CC(=O)N1C(c2ccccc2O)C[C@]2(C)CC(=O)NC12 (some centres not stated)	1	-1	-22	10	4	-18
C=CCn1c(-c2cc3cccc(OC)c3o2)n[nH]c1=S	0	-3	-9	-23*	1	-2
C[C@@H]1CCCCO[C@H](CN(C)CC2CCCCC2)[C@H](C)CN([C@H](C)CO)C(=O)c2cc(NC(=O)Nc3cccc4ccccc34)ccc2O1	·	1	·	-3	14[16.7 µM]	·
